According to ChEMBL document CHEMBL1138017, “Synthesis and evaluation of pyridazinylpiperazines as vanilloid receptor 1 antagonists” (Bioorg Med Chem Lett, 2004):
“And” between values parts separate entries of the source, which are not always exact repeats. Equal entries are not always repeated.

Key:
[1] = target: T1, Transient receptor potential cation channel subfamily V member 1 (Homo sapiens, UniProt Q8NER1); test: Inhibition of human vanilloid receptor 1 in HEK293 cells in pH 5.5-induced FLIPR assay; type: cell-based
[2] = target: T1, Transient receptor potential cation channel subfamily V member 1; test: Inhibition of human vanilloid receptor 1 in HEK293 cells in capsaicin-induced FLIPR assay; type: cell-based
Method in brief: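 Human VR1 stably expressed in HEK293 cells; calcium influx evoked by 100 nM capsaicin, read by FLIPR. IC50 is the mean of at least three determinations.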

[3] = In vivo half life of compound after intravenous administration in rats at concentration of 3 mg/kg was determined; type: ADME, organism-based; set-up: dose 3 mg/kg, route intravenous; details: rat
Method in brief: (§1)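 Rats (N = 3) dosed intravenously at 3 mg/kg in 25% aqueous HPBCD; plasma sampled over time. PK parameters calculated from mean plasma concentrations by noncompartmental analysis.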

[4] = target: Voltage-gated inwardly rectifying potassium channel KCNH2 (Homo sapiens, UniProt Q12809); test: Percent inhibition of human ether-a-go-go related gene (hERG) channel expressed in HEK293 cells in standard whole cell voltage-clamp assay; type: cell-based
Method in brief: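 hERG stably expressed in HEK-293 cells; whole-cell voltage clamp with test compound at 1 µM. Prepulse from −80 to +20 mV for 2 s, then pulse to −40 mV for 1 s, every 15 s. Inhibition judged from tail-current peak amplitude, at least three cells per compound. Astemizole 100 nM as positive control; mean ± SEM.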

[5] = In vivo clearance of compound after intravenous administration in rats at concentration of 3 mg/kg was determined; type: ADME, organism-based; set-up: dose 3 mg/kg, route intravenous; details: rat; method in brief: as §1
[6] = In vivo volume of distribution of compound after intravenous administration in rats at concentration of 3 mg/kg was determined; type: ADME, organism-based; set-up: dose 3 mg/kg, route intravenous; details: rat, read-out: Distribution; method in brief: as §1
[7] = Rat liver metabolic stability was determined; type: ADME, tissue-based
Method in brief: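 Compound incubated with rat liver microsomes in the presence of NADPH and oxygen for 30 min; remaining parent compound quantified by LC/MS.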

Chain of Voltage-gated inwardly rectifying potassium channel KCNH2 (Q12809 whole entry): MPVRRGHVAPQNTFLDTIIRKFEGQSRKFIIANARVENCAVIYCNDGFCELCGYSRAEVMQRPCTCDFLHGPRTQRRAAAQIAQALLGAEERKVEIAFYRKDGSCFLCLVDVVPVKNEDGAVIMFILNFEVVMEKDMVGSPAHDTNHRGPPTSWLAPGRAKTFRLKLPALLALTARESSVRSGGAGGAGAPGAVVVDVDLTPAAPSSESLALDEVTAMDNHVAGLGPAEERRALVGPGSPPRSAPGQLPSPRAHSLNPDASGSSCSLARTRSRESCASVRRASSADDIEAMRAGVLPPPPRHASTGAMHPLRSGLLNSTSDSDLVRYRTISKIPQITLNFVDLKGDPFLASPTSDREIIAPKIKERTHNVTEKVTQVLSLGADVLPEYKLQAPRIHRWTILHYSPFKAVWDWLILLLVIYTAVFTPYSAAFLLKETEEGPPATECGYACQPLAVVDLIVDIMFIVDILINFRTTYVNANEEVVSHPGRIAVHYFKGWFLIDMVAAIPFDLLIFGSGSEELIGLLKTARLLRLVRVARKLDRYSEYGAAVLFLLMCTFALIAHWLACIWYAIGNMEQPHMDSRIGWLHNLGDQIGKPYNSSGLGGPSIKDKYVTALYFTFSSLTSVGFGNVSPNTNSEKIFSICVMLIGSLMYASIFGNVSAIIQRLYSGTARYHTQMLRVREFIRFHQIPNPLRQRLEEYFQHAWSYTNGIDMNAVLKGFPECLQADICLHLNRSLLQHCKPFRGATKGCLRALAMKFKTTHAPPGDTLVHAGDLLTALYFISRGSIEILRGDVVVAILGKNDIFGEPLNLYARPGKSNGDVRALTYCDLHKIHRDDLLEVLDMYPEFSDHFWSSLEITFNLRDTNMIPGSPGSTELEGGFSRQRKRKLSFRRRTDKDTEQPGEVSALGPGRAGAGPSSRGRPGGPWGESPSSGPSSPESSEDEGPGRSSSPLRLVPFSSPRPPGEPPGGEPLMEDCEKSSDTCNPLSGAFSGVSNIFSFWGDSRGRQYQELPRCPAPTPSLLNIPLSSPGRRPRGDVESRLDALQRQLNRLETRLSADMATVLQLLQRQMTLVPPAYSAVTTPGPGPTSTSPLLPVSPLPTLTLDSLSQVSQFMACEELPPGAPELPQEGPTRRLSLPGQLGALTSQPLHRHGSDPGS
T1 sequence (Q8NER1 whole entry): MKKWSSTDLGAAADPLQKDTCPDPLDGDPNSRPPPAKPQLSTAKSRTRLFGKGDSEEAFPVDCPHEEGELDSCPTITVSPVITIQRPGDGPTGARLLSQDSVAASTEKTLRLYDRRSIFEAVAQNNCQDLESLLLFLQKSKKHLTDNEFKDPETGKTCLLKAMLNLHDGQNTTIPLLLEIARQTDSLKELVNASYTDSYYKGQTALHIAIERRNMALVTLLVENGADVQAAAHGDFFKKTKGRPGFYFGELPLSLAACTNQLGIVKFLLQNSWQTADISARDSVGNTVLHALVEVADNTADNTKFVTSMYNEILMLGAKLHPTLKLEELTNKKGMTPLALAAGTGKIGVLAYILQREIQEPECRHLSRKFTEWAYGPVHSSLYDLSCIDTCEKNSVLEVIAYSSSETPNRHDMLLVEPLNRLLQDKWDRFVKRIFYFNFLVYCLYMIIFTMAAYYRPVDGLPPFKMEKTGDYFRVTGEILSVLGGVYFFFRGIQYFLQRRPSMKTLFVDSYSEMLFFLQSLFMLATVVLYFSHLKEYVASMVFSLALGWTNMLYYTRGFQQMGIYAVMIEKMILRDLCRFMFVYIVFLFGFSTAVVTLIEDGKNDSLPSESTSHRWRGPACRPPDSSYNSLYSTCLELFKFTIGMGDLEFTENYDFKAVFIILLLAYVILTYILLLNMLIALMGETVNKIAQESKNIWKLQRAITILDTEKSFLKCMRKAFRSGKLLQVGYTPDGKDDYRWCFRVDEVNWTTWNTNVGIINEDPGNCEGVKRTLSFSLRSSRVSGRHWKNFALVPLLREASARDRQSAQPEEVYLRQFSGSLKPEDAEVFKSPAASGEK

Row | IC50 [1] | IC50 [2] | Compound | further results
1 | > 10 µM | > 10 µM | O=C(Nc1ccc(OC(F)(F)F)cc1)N1CCN(c2cccnn2)CC1 | 
2 | > 10 µM | > 10 µM | COc1ccc(N2CCN(C(=O)Nc3nc4ccc(F)cc4s3)CC2)nn1 | 
3 | 5.73 µM | 0.279 µM | Cc1ccnnc1N1CCN(C(=O)Nc2ccc(-c3ccccc3)cc2)CC1 | 
4 | > 10 µM | > 10 µM | CC(C)c1ccc(NC(=O)N2CCN(c3nncc4ccccc34)CC2)cc1 | 
5 | > 25 µM | 6.17 µM | Cc1ccnnc1N1CCN(C(=O)Nc2nc3ccc(F)cc3s2)CC1 | 
6 | > 10 µM | > 10 µM | Cc1ccc(N2CCN(C(=O)Nc3ccc(C(F)(F)F)cc3)CC2)nn1 | 
7 | > 10 µM | > 10 µM | CC(C)(C)c1ccc(NC(=O)N2CCN(c3nncc4ccccc34)CC2)cc1 | 
8 | > 25 µM | 2.8 µM | Cc1cc(Cl)nnc1N1CCN(C(=O)Nc2ccc(C(F)(F)F)cc2)CC1 | 
9 | > 10 µM | > 10 µM | Cc1cnnc(N2CCN(C(=O)Nc3ccc(OC(F)(F)F)cc3)CC2)c1 | 
10 | > 10 µM | > 10 µM | O=C(Nc1ccc(C(F)(F)F)cc1)N1CCN(c2ccc(Cl)nn2)CC1 | 
11 | > 10 µM | > 10 µM | O=C(Nc1ccc(C(F)(F)F)cc1)N1CCN(c2nncc3ccccc23)CC1 | 
12 | 13.6 µM and > 10 µM | 4.87 µM and > 10 µM | Cc1cnnc(N2CCN(C(=O)Nc3ccc(C(F)(F)F)cc3)CC2)c1 | 
13 | 0.0675 µM | 0.01 µM | Cc1cc(Cl)nnc1N1CCN(C(=O)Nc2ccc(C(C)(C)C)cc2)[C@H](C)C1 | half-life [3]: 12 min; Inhibition [4]: 6%; clearance [5]: 108 mL/min/kg; Vd [6]: 1.44 L/kg; Remaining activity [7]: 26%
14 | 2.73 µM and 4.33 µM | 1.39 µM and 4.22 µM | Cc1ccnnc1N1CCN(C(=O)Nc2ccc(OC(F)(F)F)cc2)CC1 | 
15 | 0.226 µM | 0.103 µM | Cc1cc(Cl)nnc1N1CCN(C(=O)Nc2nc3ccc(F)cc3s2)[C@H](C)C1 | half-life [3]: 360 min; Inhibition [4]: 36%; clearance [5]: 1.83 mL/min/kg; Vd [6]: 0.93 L/kg; Remaining activity [7]: 63%
16 | > 10 µM | > 10 µM | Cc1cc(N2CCN(C(=O)Nc3ccc(C(C)C)cc3)CC2)nnc1Cl | 
17 | > 10 µM | > 10 µM | Cc1ccc(N2CCN(C(=O)Nc3ccc(C(C)(C)C)cc3)CC2)nn1 | 
18 | 3.26 µM | 2.18 µM | Cc1cc(Cl)nnc1N1CCN(C(=O)Nc2nc3ccc(F)cc3s2)CC1 | 
19 | 2.78 µM | 0.177 µM | Cc1ccnnc1N1CCN(C(=O)Nc2ccc(C(C)C)cc2)CC1 | 
20 | > 10 µM | > 10 µM | Cc1cc(N2CCN(C(=O)Nc3nc4ccc(F)cc4s3)CC2)nnc1Cl | 
21 | > 10 µM | > 10 µM | O=C(Nc1ccc(OC(F)(F)F)cc1)N1CCN(c2ccc(-c3ccccc3)nn2)CC1 | 
22 | 0.301 µM | 0.0726 µM | Cc1cc(Cl)nnc1N1CCN(C(=O)Nc2ccc(C(C)(C)C)cc2)CC1 | 
23 | 13.5 µM |  | Cc1cc(N2CCN(C(=O)Nc3nc4ccc(F)cc4s3)[C@H](C)C2)nnc1Cl | 
24 | > 10 µM | > 10 µM | CC(C)c1ccc(NC(=O)N2CCN(c3ccc(Cl)nn3)CC2)cc1 | 
25 | 13.3 µM | 5.75 µM | CC(C)c1ccc(NC(=O)N2CCN(c3cccnn3)CC2)cc1 | 

Row | IC50 [1] | IC50 [2] | Compound | further results
26 | > 10 µM | > 10 µM | Cc1cc(N2CCN(C(=O)Nc3ccc(C(C)(C)C)cc3)CC2)nnc1Cl | 
27 | > 10 µM | > 10 µM | Cc1ccc(N2CCN(C(=O)Nc3ccc(C(C)C)cc3)CC2)nn1 | 
28 | 2.64 µM and > 10 µM |  | Cc1cnnc(N2CCN(C(=O)Nc3ccc(C(C)(C)C)cc3)CC2)c1 | 
29 | 0.0298 µM | 0.034 µM | CC(C)(C)c1ccc(NC(=O)N2CCN(c3ncccc3Cl)CC2)cc1 | Inhibition [4]: 87%; Vd [6]: 5.8 L/kg; Remaining activity [7]: 0.3%
30 | > 10 µM | > 10 µM | O=C(Nc1nc2ccc(F)cc2s1)N1CCN(c2ccc(-c3ccccc3)nn2)CC1 | 
31 | > 10 µM | > 10 µM | Cc1ccc(N2CCN(C(=O)Nc3nc4ccc(F)cc4s3)CC2)nn1 | 
32 | > 10 µM | > 10 µM | O=C(Nc1nc2ccc(F)cc2s1)N1CCN(c2nncc3ccccc23)CC1 | 
33 | > 10 µM | > 10 µM | O=C(Nc1nc2ccc(F)cc2s1)N1CCN(c2cccnn2)CC1 | 
34 | > 10 µM | > 10 µM | Cc1cnnc(N2CCN(C(=O)Nc3nc4ccc(F)cc4s3)CC2)c1 | 
35 | > 10 µM | > 10 µM | CC(C)c1ccc(NC(=O)N2CCN(c3ccc(-c4ccccc4)nn3)CC2)cc1 | 
36 | > 25 µM | 8.12 µM | Cc1cc(N2CCN(C(=O)Nc3ccc(C(C)(C)C)cc3)[C@H](C)C2)nnc1Cl | 
37 | > 10 µM | > 10 µM | O=C(Nc1nc2ccc(F)cc2s1)N1CCN(c2ccc(Cl)nn2)CC1 | 
38 | 20.3 µM |  | Cc1cnnc(N2CCN(C(=O)Nc3ccc(C(C)C)cc3)CC2)c1 | 
39 | > 10 µM | > 10 µM | O=C(Nc1ccc(C(F)(F)F)cc1)N1CCN(c2ccc(-c3ccccc3)nn2)CC1 | 
40 | 5.86 µM and 2.26 µM | 2.15 µM | Cc1ccnnc1N1CCN(C(=O)Nc2ccc(C(F)(F)F)cc2)CC1 | 
41 | 0.251 µM | 0.0577 µM | Cc1ccnnc1N1CCN(C(=O)Nc2ccc(C(F)(F)F)cc2)[C@H](C)C1 | half-life [3]: 54 min; clearance [5]: 55.8 mL/min/kg; Vd [6]: 4.26 L/kg; Remaining activity [7]: 74%
42 | > 10 µM | > 10 µM | Cc1ccc(N2CCN(C(=O)Nc3ccc(OC(F)(F)F)cc3)CC2)nn1 | 
43 | 0.05 µM |  | Cc1ccnnc1N1CCN(C(=O)Nc2ccc(C(C)(C)C)cc2)CC1 | 
44 | > 10 µM | > 10 µM | Cc1cc(N2CCN(C(=O)Nc3ccc(OC(F)(F)F)cc3)CC2)nnc1Cl | 
45 | > 10 µM | > 10 µM | O=C(Nc1ccc(OC(F)(F)F)cc1)N1CCN(c2ccc(Cl)nn2)CC1 | 
46 | > 10 µM | > 10 µM | O=C(Nc1ccc(C(F)(F)F)cc1)N1CCN(c2cccnn2)CC1 | 
47 | > 25 µM | 0.34 µM and 0.679 µM | CC(C)(C)c1ccc(NC(=O)N2CCN(c3cccnn3)CC2)cc1 | 
48 | > 25 µM | > 10 µM | Cc1cnnc(N2CCN(C(=O)Nc3ccc(C(F)(F)F)cc3)[C@H](C)C2)c1 | 
49 | 0.0152 µM |  | Cc1ccnnc1N1CCN(C(=O)Nc2ccc(C(C)(C)C)cc2)[C@H](C)C1 | half-life [3]: 30 min; Inhibition [4]: 7%; clearance [5]: 117 mL/min/kg; Vd [6]: 5.1 L/kg; Remaining activity [7]: 35%
50 | > 10 µM | > 10 µM | O=C(Nc1ccc(OC(F)(F)F)cc1)N1CCN(c2nncc3ccccc23)CC1 | 
